Here are results for 15 compounds from ChEMBL document CHEMBL4261652, “Modifying aroylhydrazone prochelators for hydrolytic stability and improved cytoprotection against oxidative stress” (Bioorg Med Chem, 2018).

The nature of data set [1]: Iron chelating activity of the compound assessed as recovery of calcein fluorescence from calcein-Fe3+ complex at 4 uM preincubated with H2O2 for 12 hrs followed by addition to calcein-Fe3+ complex measured after 2 hrs by fluorescence assay relative to control. The procedure, abridged: (§1)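 Compound at 100 μM in PBS pH 7.4, prepared fresh, either used directly or first incubated 12 h with 5 mM H2O2. Then brought to 4 μM with 2 μM Fe3+-calcein (preformed 4 h from ferric ammonium citrate and calcein) in PBS, equilibrated 2 h at 25 °C; emission read 485/535 nm, as percent of free calcein; n = 3.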

Data set [2] is described as follows: Iron chelating activity of the compound assessed as recovery of calcein fluorescence from calcein-Fe3+ complex by measuring iron binding constant at 4 uM measured after 2 hrs by fluorescence assay. The procedure, abridged:
as §1

Data set [3] relates to ARPE-19. The experiment in a line: Cytoprotective activity against H2O2-induced oxidative stress in human ARPE19 cells at 25 uM pretreated for 5 hrs followed by H2O2-stimulation and measured after 19 hrs by CellTiter-Blue assay. It counts as functional, cell-based. The procedure, abridged: (§2)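 ARPE-19 cells grown to confluence in 1:1 DMEM/F12 with 10% FBS, 37 °C, 5% CO2; washed with MEM, pre-treated 5 h with compound, then H2O2 added to 200 μM final; viability read 19 h later by CellTiter-Blue, as percent of untreated control; triplicate runs, mean ± SD.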
In general terms: The colour change of resazurin is a common sign of viable cells or microbes.

Data set [4] can be described thus: Hydrolytic stability in pH 7.4 PBS buffer at 100 uM by UV-Vis spectrophotometric analysis. It counts as physicochemical. The conditions noted are these: pH 7.4, 100 µM, TDE = time-dependent effect. The procedure, abridged:
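UV-Vis monitoring of prochelator in PBS pH 7.4 at 1-min intervals over 30 min in 1-cm quartz cuvettes; hydrazide plus aldehyde (100 μM each) mixtures followed as reference.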

Data set [5] is described as follows: Hydrolytic stability in PBS of pH 7.4 assessed as equilibrium constant for hydrolytic product formation after 1 hr measured at 1 min intervals over 30 mins by UV-Vis spectrophotometric analysis. It counts as physicochemical. The following applies: buffer, pH 7.4, 1 h. In a few lines: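 K measured by UV-Vis on equilibrated prochelator solutions in PBS pH 7.4 at several starting concentrations. Absorbances at 263 and 321 nm, with extinction coefficients from linear calibration plots, gave equilibrium concentrations of prochelator, hydrazide and aldehyde; K = [INH][FBA]/[prochelator].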

For data set [6], the system named is ARPE-19. The experiment in a line: Cytoprotective activity against paraquat-induced oxidative stress in human ARPE19 cells assessed as cell viability at 100 uM pretreated for 5 hrs followed by paraquat-stimulation and measured after 48 hrs by CellTiter-Blue assay. It counts as functional. The conditions noted are these: read-out: Activity.
In data set [7] the test system is ARPE-19. The experiment in a line: Cytotoxicity against human ARPE19 cells up to 100 uM over 72 hrs by CellTiter-Blue assay. It counts as cell-based. The following applies: arpe-19, 72 h. In a few lines: (§3)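 Confluent ARPE-19 monolayers washed three times with MEM, then exposed 72 h to compound at 5–100 μM in MEM containing up to 1% DMSO; viability by CellTiter-Blue; triplicate runs, standard deviations.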

The nature of data set [8]: Hydrolytic stability of compound in D2O/5% DMSO-d6 solvent at 500 uM preincubated for 1 hr followed by H2O2 addition measured after 24 hrs by 1H-NMR spectroscopy. It counts as physicochemical. The conditions noted are these: D2O/5% DMSO-d6 with H2O2 added; read-out: Stability.
The test system of data set [9] is ARPE-19. The experiment in a line: Cytotoxicity against human ARPE19 cells assessed as reduction in cell viability at 100 uM after 72 hrs by CellTiter-Blue assay. It counts as cell-based. The following applies: arpe-19, 72 h. The procedure, abridged:
as §3

Data set [10] is described as follows: Hydrolytic stability of compound in D2O/5% DMSO-d6 solvent at 500 uM after 1 hr by 1H-NMR spectroscopy. It counts as physicochemical. In a few lines:
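1H NMR in D2O: prochelator at 500 μM with 5% DMSO-d6, or at 200 μM with 2% DMSO-d6, equilibrated 1 h before spectra; activation by H2O2 added to 25 mM final (10 mM in the 200 μM case), reacting 12 h; aromatic peaks integrated.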

In data set [11] the test system is ARPE-19. The experiment in a line: Cytotoxicity against human ARPE19 cells up to 100 uM after 24 hrs by CellTiter-Blue assay. It counts as cell-based. The following applies: arpe-19, 24 h.
Data set [12] can be described thus: Iron chelating activity of the compound assessed as recovery of calcein fluorescence from calcein-Fe3+ complex by measuring iron binding constant at 4 uM preincubated with H2O2 for 12 hrs followed by addition to calcein-Fe3+ complex measured after 2 hrs by fluorescence assay. In a few lines: as §1
The subject of data set [13] is ARPE-19. The experiment in a line: Cytoprotective activity against H2O2-induced oxidative stress in human ARPE19 cells up to 100 uM pretreated for 5 hrs followed by H2O2-stimulation and measured after 19 hrs by CellTiter-Blue assay. It counts as functional, cell-based. The procedure, abridged: as §2
Data set [14] can be described thus: Hydrolytic stability in PBS of pH 7.4 at 50 uM after 1 hr by UV-Vis spectrophotometric analysis. It counts as physicochemical. The following applies: buffer, pH 7.4, 1 h.
In data set [15] the test system is ARPE-19. The experiment in a line: Cytoprotective activity against paraquat-induced oxidative stress in human ARPE19 cells up to 100 uM pretreated for 5 hrs followed by paraquat-stimulation and measured after 48 hrs by CellTiter-Blue assay. It counts as functional, cell-based.
Data set [16] concerns ARPE-19. The experiment in a line: Cytoprotective activity against H2O2-induced oxidative stress in human ARPE19 cells at 25 to 50 uM pretreated for 5 hrs followed by H2O2-stimulation and measured after 19 hrs by CellTiter-Blue assay. It counts as functional, cell-based. In a few lines:
as §2

Data set [17] relates to ARPE-19. The experiment in a line: Cytotoxicity against human ARPE19 cells up to 100 uM after 72 hrs by CellTiter-Blue assay. It counts as cell-based. The conditions noted are these: arpe-19, 72 h. The procedure, abridged:
as §3

The nature of data set [18]: Hydrolytic stability of compound in D2O/2% DMSO-d6 solvent at 200 uM preincubated for 1 hr followed by H2O2 addition measured after 24 hrs by 1H-NMR spectroscopy. It counts as physicochemical. The following applies: D2O/2% DMSO-d6 with H2O2 added; read-out: Stability.
For data set [19], the system named is ARPE-19. The experiment in a line: Cytoprotective activity against paraquat-induced oxidative stress in human ARPE19 cells pretreated for 5 hrs followed by paraquat-stimulation and measured after 48 hrs by CellTiter-Blue assay. It counts as functional, cell-based.
The nature of data set [20]: Hydrolytic stability of compound in D2O/5% DMSO-d6 solvent at 200 uM after 1 hr by 1H-NMR spectroscopy. It counts as physicochemical. The following applies: read-out: Stability.
The nature of data set [21]: Solubility of the compound in aqueous buffer at >50 uM. It counts as physicochemical.
The test system of data set [22] is ARPE-19. The experiment in a line: Cytoprotective activity against paraquat-induced oxidative stress in human ARPE19 cells assessed as cell viability restoration at 100 uM after 48 hrs relative to control. It counts as functional. In a few lines:
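ARPE-19 cells were grown to confluence in 1:1 DMEM/F12 with 10% FBS at 37 °C and 5% CO2, then washed with MEM. Cells were co-incubated in MEM with 10 mM paraquat plus compound for 48 h, with no pre-incubation step. Viability was read by CellTiter-Blue and expressed as % of the untreated MEM-only control. Triplicate runs, SD.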

A short description of data set [23]: Cytotoxicity against rat H9c2 cells after 72 hrs by neutral red uptake assay. It counts as cell-based. The following applies: read-out: TC50.

Structures are written as SMILES. The source made the active and inactive calls. No cut-off for these calls is given here. Bounds are passed on as bounds.

For `COc1ccc(B2OC(C)(C)C(C)(C)O2)c(/C=N/NC(=O)c2ccncc2)c1`, the Activity in [1] is 60%; in [7] it was “Toxic”; in data set [9], 20%; in data set [11], “Non-Toxic”. The outcome in [2] was inactive. The result in data set [3] was Active. In data set [4], the Stability result was “Tde”. Moreover, the K in data set [5] came to 1.1 ×10⁻⁵ M. For the same compound, in data set [6], the viability at 100 µM turned out to be 30%. Besides, in data set [8], the remaining at 24 h, 500 µM turned out to be 67%. Moreover, in [10] (D2O/5% DMSO-d6, read-out: Stability), the remaining at 1 h, 500 µM worked out at 85%.

Consider `O=C(N/N=C/c1ccccc1O)c1ccncc1` [SALINAZID], for which the log(activity) in data set [12] is -23. Moreover, the Activity in data set [2] was greater than 90%; in data set [11], “Non-Toxic”.

Take `COc1ccc(/C=N/NC(=O)c2ccncc2)cc1B1OC(C)(C)C(C)(C)O1`: the result in data set [1], in [2], in [13] and in data set [15] was inactive. In addition, the Stability entry in data set [10] (1 h, 500 µM) was “Stable”; in [14], “Stable”. For the same compound, in [11], the Activity result was “Non-Toxic”.

As to `COc1ccc(/C=N/NC(=O)c2cccnc2)c(O)c1`, the figures for the Activity in [2] and in data set [11] were greater than 90% and “Non-Toxic”, respectively.

As for `Oc1ccccc1/C=N/NC(=S)Nc1ccccc1`, the outcome in data set [2] was inactive. Besides, the Activity result in data set [11] is on record as “Non-Toxic”.

Turning to `CC1(C)OB(c2ccccc2/C=N/NC(=O)c2ccncc2)OC1(C)C`, the Activity in [1] was 50%; in data set [17] it was “Non-Toxic”; in [11], “Non-Toxic”. Besides, the result in data set [2] and in data set [15] was inactive. Also, the K in data set [5] worked out at 1.5 ×10⁻⁵ M. Also, the result in [16] was Active.

As to `CNC(=S)N/N=C/c1ccccc1O`, the outcome in data set [2] and in [13] was inactive. In addition, the Activity entry in data set [11] is “Non-Toxic”.

For the compound `COc1ccc(/C=N/NC(=O)c2cccnc2)c(B2OC(C)(C)C(C)(C)O2)c1`, the outcome in data set [1] and in data set [2] was inactive. Moreover, the Activity result in [11] is reported as “Non-Toxic”.

As for `COc1ccc(O)c(/C=N/NC(=O)c2ccncc2)c1`, the Activity is greater than 90% in data set [2] and “Non-Toxic” in data set [11].

In the case of `CC1(C)OB(c2cc3c(cc2/C=N/NC(=O)c2ccncc2)OCO3)OC1(C)C`, the Activity in [1] was 75%; in data set [19], “Dose-dependent effect”; in data set [17], “Non-Toxic”; in data set [11], “Non-Toxic”. In addition, the outcome in [2] was inactive. Further, the result in data set [3] was Active. In data set [18], the remaining at 24 h, 200 µM was found to be 45%. Further, in [4], the Stability result was “Tde”. Further, the K in data set [5] was determined as 8 ×10⁻⁶ M. Further, in [20], the remaining at 1 h, 200 µM was determined as 80%.

As to `COc1ccc(/C=N/NC(=O)c2ccncc2)c(O)c1`, in data set [21], the solubility result is “Insoluble”.

Consider `O=C(N/N=C/c1ccc(Cl)cc1B(O)O)c1ccncc1`, for which the outcome in data set [1] and in data set [2] was inactive. For the same compound, the Activity entry in data set [11] is “Non-Toxic”.

In the case of `C/C(=N\NC(=O)c1ccncc1)c1ccccc1OCc1ccc(B2OC(C)(C)C(C)(C)O2)cc1`, the figures for the Activity in data set [22], in data set [19] and in data set [9] were 40%, “Dose-dependent effect” and 25%, respectively. Also, in data set [23], the CC50 at 72 h was 37.1 µM.

For the compound `CC1(C)OB(c2ccccc2/C=N/NC(=S)Nc2ccccc2)OC1(C)C`, the result in data set [1], in [2] and in data set [15] was inactive. For the same compound, in data set [16], the result was Active. The Activity result in data set [11] is given as “Non-Toxic”.

Regarding `CNC(=S)N/N=C/c1ccccc1B1OC(C)(C)C(C)(C)O1`, the result in data set [1], in data set [2] and in [13] was inactive. Moreover, in data set [11], the Activity entry was “Non-Toxic”.
